The list is a sample of the results.
HKDC1 activator: increases human hexokinase HKDC1 activity. activity change, negative = activation, % at 20 µM. Q2TB90. AID 493187. recombinant HKDC1, G6PDH/diaphorase resazurin fluorescence; stronger effect = lower value. hit rate 0.056% among 340,000;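 active = activation of 40% or more at 20 µM, a change of -40% or lower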
Target sequence (Q2TB90 whole entry, looked up): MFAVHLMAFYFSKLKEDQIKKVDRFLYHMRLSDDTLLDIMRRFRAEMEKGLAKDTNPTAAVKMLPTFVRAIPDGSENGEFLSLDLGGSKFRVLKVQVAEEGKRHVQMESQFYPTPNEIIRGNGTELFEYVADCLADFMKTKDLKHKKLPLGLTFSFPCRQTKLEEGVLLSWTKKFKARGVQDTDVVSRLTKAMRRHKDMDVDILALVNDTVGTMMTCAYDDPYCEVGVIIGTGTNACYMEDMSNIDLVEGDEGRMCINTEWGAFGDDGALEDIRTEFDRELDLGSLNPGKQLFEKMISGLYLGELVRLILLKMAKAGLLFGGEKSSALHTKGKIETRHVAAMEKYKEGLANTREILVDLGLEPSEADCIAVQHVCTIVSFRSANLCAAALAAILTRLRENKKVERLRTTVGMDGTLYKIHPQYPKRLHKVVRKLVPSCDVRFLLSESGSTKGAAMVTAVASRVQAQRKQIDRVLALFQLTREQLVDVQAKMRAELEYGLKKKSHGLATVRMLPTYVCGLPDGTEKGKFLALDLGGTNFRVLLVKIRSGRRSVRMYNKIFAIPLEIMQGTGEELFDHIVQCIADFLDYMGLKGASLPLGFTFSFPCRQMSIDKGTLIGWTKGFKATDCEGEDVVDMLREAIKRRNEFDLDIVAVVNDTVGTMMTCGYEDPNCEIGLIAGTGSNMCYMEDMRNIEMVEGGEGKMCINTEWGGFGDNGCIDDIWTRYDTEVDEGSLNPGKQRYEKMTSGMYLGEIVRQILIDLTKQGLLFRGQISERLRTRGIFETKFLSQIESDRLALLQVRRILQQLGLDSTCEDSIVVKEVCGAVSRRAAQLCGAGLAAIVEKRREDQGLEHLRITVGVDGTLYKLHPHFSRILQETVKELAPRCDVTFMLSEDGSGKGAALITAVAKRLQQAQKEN
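System: in-house human HKDC1 enzyme, G6PDH and diaphorase coupling enzymes; Quantity: 5 µg/mL HKDC1 final; Buffer or medium: Tris/MgCl2 buffer, pH 8.0; Dosing: single compound dose of 20 µM, 1% DMSO final; Times: 90 min reaction at room temperature, dark; Detection: coupled resazurin-to-resorufin fluorescence, Ex 525/Em 613 nm.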
Numbers without * were called inactive.

SMILES	HKDC1 activator
CC1(C)Cc2c(c(N3CCOCC3)nc3sc4c(NCC5CCCO5)nnnc4c23)CS1 (stereo not drawn)	45
Cc1onc(C(=O)Nc2ccc(OC(F)(F)F)cc2)c1[N+](=O)[O-]	79
COC1(NS(=O)(=O)c2ccc(Br)cc2)C(C)=CC(=O)C=C1C	50
O=C(O)C(Cc1ccccc1)N1C(=O)/C(=C/C=C/c2ccco2)SC1=S (stereo not drawn)	37
FC(F)Sc1ccc(N=C2NN=C(c3ccc4c(c3)OCCO4)CS2)cc1	-101*
CC(=NNc1nc2ccccc2o1)c1cc2ccccc2cn1	-48*
CCOC(=O)C1CCN(C(=O)Nc2ccc3nc(-c4ccco4)c(-c4ccco4)nc3c2)CC1	43
Cc1cc(C)n2nc(SCc3nnc(SCc4ccccc4C)s3)nc2n1	53
CCCCCCCCCC(=O)NNC(=O)c1c(O)c2ccccc2n(CC)c1=O	-41*
COc1cccc2cc(C(=O)Nc3ccc(F)cc3)c(=Nc3ccc(C(=O)O)cc3)oc12	77
CC(C)CNC(=O)COC(=O)CNC(=O)c1cc(Cl)cc([N+](=O)[O-])c1	-52*
Oc1ccc(O)c(Cc2nc3ccccc3s2)c1	45
Cc1cc([N+](=O)[O-])nn1CC(=O)N/N=C/c1ccc(O)cc1O	-49*
COc1ccc(-c2nc3c(c(=O)n(C)c(=O)n3C)n2CC2CC(c3ccccc3)=NO2)cc1OC (stereo not drawn)	-48*
O=C(CSc1nc(-c2ccc(F)cc2)nc2c1Cc1ccccc1O2)Nc1ccc(C(=O)O)cc1	44
O=C(CCNC(=O)c1ccc([N+](=O)[O-])cc1)NCCC1=CCCCC1	35
O=C(O)CN1C(=O)/C(=C2\C(=O)N(Cc3ccccc3Cl)c3ccccc32)SC1=S	51
Cc1cc(C(=O)COC(=O)c2cc(O)c3ccccc3c2O)c(C)n1CC1CCCO1 (stereo not drawn)	47
Cc1cc(C)c2c(=O)[nH]cnc2n1	64
O=Cc1ccc(Sc2nnc(-c3ccccc3)o2)c([N+](=O)[O-])c1	43
Cc1ccccc1OCCCN1C(=O)C(=O)c2cccc(C)c21	37
O=C(CCc1ccccc1)NCC(=O)N/N=C/c1ccc(O)cc1O	-43*
Cc1nc(COC(=O)c2cc(O)c3ccccc3c2O)cs1	60
Cc1cc(C)cc(-n2c(N)c(C(=O)Nc3c(C)n(C)n(-c4ccccc4)c3=O)c3nc4ccccc4nc32)c1	38
Cc1nn(-c2ccccc2)c(Cl)c1CN(C(=O)CCl)c1ccc(Cl)cc1	38
SMILES	HKDC1 activator
COc1ccc2c(c1)c(=O)oc1c(C)c(OCc3cc(C(=O)O)oc3C)ccc12	79
COc1ccc(CN2C(=O)c3cccnc3C2Nc2cc(Cl)ccc2OC)cc1 (stereo not drawn)	52
Cc1cc2cc(CCNC(=O)c3cccc([N+](=O)[O-])c3)c(=O)[nH]c2cc1C	40
Cc1ccc(C2=NN=C(NC(=O)CSc3nncn3C)SC2)cc1	-144*
COc1ccc2c(c1)C(=NNC(=O)c1ccccn1)c1cc(OC)ccc1-2	42
COc1ccc(N=c2ssnc2Cl)cc1	-55*
Cc1c(Cc2ccccc2)sc(NC(=O)Cc2ccccc2)c1C(N)=O	-52*
COc1ccc(-c2nc3c(C(=O)NCCN(C)C)cccc3c3ccccc23)cc1	39
CN(C)C(=O)/C(C#N)=C\c1cc(Br)c(Sc2ccc(Cl)cc2)o1	35
Cc1cc2nnc(SCC(=O)Nc3cc(S(=O)(=O)N4CCOCC4)ccc3Cl)n2c2ccccc12	48
NC(=S)N=Nc1c(O)cc(O)c2[nH]c(=O)ccc12	35
O=C(NCc1ccncc1)C(=O)N/N=C/c1ccc(OCc2ccccc2)cc1	-58*
O=C(CCCCC(=O)Sc1ccccc1)Sc1ccccc1	39
COc1cccc(CC(Cc2nc3ccccc3[nH]2)c2nc3ccccc3[nH]2)c1 (stereo not drawn)	50
COc1ccc(C(=O)/C=C/c2ccsc2)cc1CSCC(=O)O	36
O=C(N/N=C1/C(=O)c2cccc3cccc1c23)c1ccc(Cl)cc1	43
O=C(CNC(=O)/C=C/c1ccco1)N=Nc1c(O)[nH]c2ccccc12	51
CC(=O)Nc1ccc(S(=O)(=O)NCCC(=O)OC(C)C(=O)c2ccc(C)cc2)cc1 (stereo not drawn)	35
O=C(O)c1ccccc1NS(=O)(=O)c1ccc(N/N=C/c2cccc(O)c2O)c([N+](=O)[O-])c1	36
Cc1ccc(C(=O)ONc2ccc(N=NC(=O)c3ccccc3O)cc2)cc1	65
COC(=O)CCC(=O)OC1(C)C(=O)C2=CN(Cc3ccc4c(c3)OCO4)C(c3ccc(OC)cc3)=CC2=C(Br)C1=O (stereo not drawn)	40
C[n+]1c2cc(N)ccc2cc2ccc(N)cc21	44
O=C(CN1C(=O)/C(=C2\SC(=S)N(CCS(=O)(=O)O)C2=O)c2ccccc21)Nc1cccc(Br)c1	58
Cc1cc(O)c(C=O)c2c1C(=O)Oc1c(CO)c(O)c3c(c1O2)C(O)OC3=O (stereo not drawn)	37
Cc1ccc(SC2=C(Sc3ccc(C)cc3)C(=O)c3ccccc3C2=O)cc1	66
SMILES	HKDC1 activator
N#Cc1ccc(CSc2nnc(NC(=O)c3ccc4ncsc4c3)s2)cc1	51
O=C(/C=C/c1cccc([N+](=O)[O-])c1)c1ccc([N+](=O)[O-])o1	55
CC1(C)C(=O)Nc2ccccc2N1C(=O)COC(=O)c1cc(Cl)cc(Cl)c1	-41*
COCCN(C(=O)COC(=O)c1cc2c(s1)CCC2)c1c(N)n(Cc2ccccc2)c(=O)[nH]c1=O	35
COc1cc(/C=C2\SC(=O)N(c3cccc(Cl)c3)C2=O)cc([N+](=O)[O-])c1O	51
CC(C)(C)c1nnc(N/N=C/c2cc(Br)ccc2O)n(N)c1=O	-43*
CC(=O)Oc1cccc2c1C(=O)C1CC=CC(OC(C)=O)C1C2=O (stereo not drawn)	-45*
Cc1c(C(=O)Oc2ccc(-c3cnc4ccccc4n3)cc2)cccc1[N+](=O)[O-]	-89*
O=C1C(C2=C(O)c3ccccc3C2=O)=Nc2ccccc21	-242*
O=C(O)c1ccc2c(=O)n(-c3ccccc3)c(=S)[nH]c2c1	84
COc1cc(OC)c(OC)cc1CCC(C)NCCC(c1ccccc1)c1ccccc1 (stereo not drawn)	81
O=C(CSc1nnc(CCCN2C(=O)c3cccc4cccc(c34)C2=O)n1-c1ccccc1)N1CCCCC1	37
NS(=O)(=O)c1ccc(N=Nc2c(=O)[nH]n3c(=O)c4c([nH]c23)CCCC4)cc1	40
COC(=O)Cn1c2ccc(F)cc2c2nc(C)sc21	-92*
Cc1ccc(C)c(S(=O)(=O)Nc2ccc(O)c3ccccc23)c1	48
Cc1cc(C)n2nc(SCc3nnc(SCc4ccccc4Cl)s3)nc2n1	41
Cc1ccc(NC2c3ncccc3C(=O)N2c2ccccc2C)cc1C (stereo not drawn)	56
N#C/C(=C(/O)CCl)c1nc2c(s1)CCc1ccccc1-2	44
CCCN(CCC)C(=S)NC(=O)c1ccc(-c2ccccc2)cc1	-48*
CC(=O)NC1C(=O)N(CCN2CCOCC2)c2ccc(Br)cc21 (stereo not drawn)	81
Cc1ccc2oc(C(=O)N3CCC(N4CCSCC4)CC3)c(C)c2c1	35
COc1ccc(C(=O)c2coc3c2C(=O)C(=O)c2ccccc2-3)cc1	61
COc1cc(OC)cc(C(=O)NC(=S)NNC(=O)c2cnccn2)c1	-42*
CCOc1ccc(S(=O)(=O)Nc2cc(SCC(=O)O)c(O)c3ccccc23)cc1	60
Cc1oc2c(c1C(=O)c1ccccc1)C(=O)C(=O)c1ccccc1-2	42
O=C1NN(c2ccccc2)C(=O)/C1=C/c1ccc(Sc2ccc(Cl)cc2)o1	42
